We go through 22 compounds from ChEMBL document CHEMBL1145187.

The structures appear in SMILES notation. Some results are limits rather than exact numbers.

Experiment [1] addresses Estrogen receptor beta (Homo sapiens) (UniProt Q92731). Kind of experiment: Transcriptional efficacy against human estrogen receptor beta at 10e-6 M. Type of experiment: functional. Put shortly:
(§1)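 HEC-1 cells were grown in phenol-red MEM with 5% calf serum and 5% fetal calf serum, then plated in phenol-red-free improved MEM with 5% charcoal dextran-treated calf serum. They were lipofectin-transfected for 5 h at 37 °C with ERβ expression vector, 2ERE-pS2-Luc and pCMV β-galactosidase. Ligand was then added for 24 h.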

The target in experiment [2] is T1, Estrogen receptor (Homo sapiens) (UniProt P03372).
T1 sequence (whole entry): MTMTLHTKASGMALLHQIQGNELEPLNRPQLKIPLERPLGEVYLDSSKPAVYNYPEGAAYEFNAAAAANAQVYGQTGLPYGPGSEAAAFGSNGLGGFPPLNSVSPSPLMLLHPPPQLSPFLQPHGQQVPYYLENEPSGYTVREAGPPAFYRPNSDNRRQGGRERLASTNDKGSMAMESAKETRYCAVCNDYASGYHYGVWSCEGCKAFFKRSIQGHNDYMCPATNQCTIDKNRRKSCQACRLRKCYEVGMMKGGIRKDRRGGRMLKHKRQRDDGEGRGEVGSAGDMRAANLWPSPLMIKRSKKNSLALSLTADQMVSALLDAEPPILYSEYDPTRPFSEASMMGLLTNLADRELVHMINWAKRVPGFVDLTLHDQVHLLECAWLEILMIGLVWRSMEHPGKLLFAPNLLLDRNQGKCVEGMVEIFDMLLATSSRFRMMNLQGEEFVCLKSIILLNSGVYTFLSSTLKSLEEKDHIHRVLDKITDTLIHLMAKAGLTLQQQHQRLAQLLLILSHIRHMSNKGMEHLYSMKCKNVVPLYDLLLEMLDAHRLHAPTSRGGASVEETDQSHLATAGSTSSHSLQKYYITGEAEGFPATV
The experiment is described as follows: Relative binding affinity for human estrogen receptor alpha.

In experiment [3] the target is Estrogen receptor beta (Homo sapiens) (UniProt Q92731). The experiment is described as follows: Transcriptional efficacy against human estrogen receptor beta at 10e-8 M. The class given is functional. Put shortly: as §1
Sequence of Estrogen receptor beta (Homo sapiens) (Q92731 whole entry): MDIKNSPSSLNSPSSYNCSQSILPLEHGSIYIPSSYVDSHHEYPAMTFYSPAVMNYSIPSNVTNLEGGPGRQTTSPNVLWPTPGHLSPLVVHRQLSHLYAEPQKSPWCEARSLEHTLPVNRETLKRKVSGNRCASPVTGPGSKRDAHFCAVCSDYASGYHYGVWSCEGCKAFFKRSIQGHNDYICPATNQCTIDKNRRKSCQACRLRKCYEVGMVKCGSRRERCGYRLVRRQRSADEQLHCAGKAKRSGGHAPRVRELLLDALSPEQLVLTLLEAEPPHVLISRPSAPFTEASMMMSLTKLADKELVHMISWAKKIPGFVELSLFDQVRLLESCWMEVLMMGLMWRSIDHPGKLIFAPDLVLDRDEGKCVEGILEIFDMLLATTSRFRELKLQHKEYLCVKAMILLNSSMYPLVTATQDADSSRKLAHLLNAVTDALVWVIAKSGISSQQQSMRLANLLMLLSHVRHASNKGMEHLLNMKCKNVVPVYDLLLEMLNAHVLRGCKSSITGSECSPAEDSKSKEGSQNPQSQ

On to `Cc1c2cc(O)ccc2nn1-c1ccc(O)cc1`, for which the Efficacy in experiment [1] was 87%; in experiment [3], 57%. In experiment [2], this compound had a Relative binding affinity of 0.03.
In the case of `Oc1ccc(-n2nc3ccc(O)cc3c2Cl)cc1`, the Efficacy in experiment [1] turned out to be 89%; in experiment [3], 88%. In experiment [2], the Relative binding affinity worked out at 0.3.
Turning to `Oc1ccc2nn(-c3ccc(O)c(Cl)c3)cc2c1`, the Relative binding affinity in experiment [2] was determined as 0.07.
Still for that read-out and setting: the value for `Oc1ccc(-n2cc3ccccc3n2)cc1` was 0.02; that for `Oc1ccc(-n2nc3cc(O)ccc3c2Cl)cc1` was 0.08.
As for `Oc1ccc(-n2nc3ccc(O)cc3c2-c2ccccc2)cc1`, the Efficacy in experiment [1] turned out to be 28%; in experiment [3], 11%. The same compound registered a Relative binding affinity in experiment [2] of 0.04.
As for `Oc1ccc(-n2nc3ccc(O)cc3c2Br)cc1`, the Efficacy in experiment [1] was 67%; in experiment [3], 66%. The compound also showed a Relative binding affinity in experiment [2] of 0.18.
`C=CCc1c2cc(O)ccc2nn1-c1ccc(O)cc1` displayed a Relative binding affinity in experiment [2] of 0.06.
Compound `Oc1ccc2nn(-c3ccccc3)c(Cl)c2c1` displayed a Relative binding affinity in experiment [2] of 0.014.
On the same count and under the same terms, the value for `CC(C)c1c2cc(O)ccc2nn1-c1ccc(O)cc1` was 0.14.
For `CCc1c2cc(O)ccc2nn1-c1ccc(O)cc1`, the Efficacy in experiment [1] came to 100%; in experiment [3], 63%. The same compound yielded a Relative binding affinity in experiment [2] of 0.08.
On the same counts, the results for `Oc1ccc(-n2nc3ccc(O)cc3c2I)cc1` are 58%, 85% and 0.17.
In the case of `Oc1ccc(-n2nc3c(Cl)c(O)ccc3c2Cl)cc1`, in experiment [2], the Relative binding affinity came out at 0.07.
As for `Oc1ccc(-n2nc3ccc(O)cc3c2C(F)(F)F)cc1`, the Efficacy was found to be 74% in experiment [1] and 78% in experiment [3]. In experiment [2], this compound displayed a Relative binding affinity of 3.9.
Compound `Oc1ccc(-n2nc3ccccc3c2Cl)cc1` came in with a Relative binding affinity in experiment [2] of 0.03.
Still for that read-out and setting: the value for `Oc1ccc2nn(-c3ccc(O)c(Cl)c3)c(Cl)c2c1` was 0.023.
Consider `Oc1ccc(-n2cc3ccc(O)cc3n2)cc1`, for which the Efficacy in experiment [1] is 75%; in experiment [3], 1.7%. Besides, the Relative binding affinity in experiment [2] is 0.008.
On the same counts, the results for `Oc1ccc(-n2cc3ccc(O)c(Br)c3n2)cc1` are 29%, 1.4% and 0.02.
In turn, `CCCc1c2cc(O)ccc2nn1-c1ccc(O)cc1` displayed a Relative binding affinity in experiment [2] of 0.04.
`N#Cc1c2cc(O)ccc2nn1-c1ccc(O)cc1`: the Efficacy was found to be 56% in experiment [1] and 82% in experiment [3]. For the same compound, the Relative binding affinity in experiment [2] stood at 1.4.
On the same counts, the results for `Oc1ccc(-n2cc3cc(O)ccc3n2)cc1` are 90%, 47% and 0.049.
The compound `Oc1ccc2nn(-c3ccccc3)cc2c1` had a Relative binding affinity in experiment [2] of less than 0.004.
